Experimental data pooled from the literature.
Protocols differ between the studies behind these lines.
SIRT6: NAD-dependent protein deacylase sirtuin-6 (SIRT6, Homo sapiens, UniProt Q8N6T7)
ALK: ALK tyrosine kinase receptor (ALK, Homo sapiens, UniProt Q9UM73)
SCN5A: Sodium channel protein type 5 subunit alpha (SCN5A, Homo sapiens, UniProt Q14524)
CCR5: C-C chemokine receptor type 5 (CCR5, Homo sapiens, UniProt P51681)

Structure (SMILES)	target	effect on	action	technique	notes	IC50 [µM]
C=C(C)[C@H](CC=C(C)C)Cc1c(O)cc(O)c2c1O[C@H](c1ccccc1O)CC2=O	Fatty acid synthase (FASN, Gallus gallus, UniProt P12276)	enzyme activity	inhibitor	radiometric		8.5
NC(=S)c1ccc(C(=O)NOCc2ccc(C(F)(F)F)cc2)cc1	SIRT6	enzyme activity	inhibitor	fluorescence		2.03
COc1ccc(-c2ccc3[nH]c4ncc(-c5cccc(N)c5)cc4c3c2)cc1	ALK	enzyme activity	inhibitor	ELISA		> 10
Cc1nc2ccccc2c(=O)n1NC(=O)CSc1nc2ccccc2c(=O)n1-c1ccccc1	Cathepsin B (CTSB, Homo sapiens, UniProt P07858)	enzyme activity	inhibitor			62.8
Cc1cc(-c2cc(C#N)ccc2O[C@@H]2C[C@]2(CN)c2ccc(F)cc2F)n[nH]1 (racemic)	ALK	phosphorylation in cells	inhibitor	ELISA		0.16
COc1ccc2c(Oc3ccc4c(C(=O)Nc5ccccc5N)cccc4c3)ccnc2c1	SCN5A	ion current	inhibitor			> 10
O=C(NCCN1CCCC1)c1cc(-c2ccc(CN3CCOCC3)cc2)nc2ccc(F)cc12	SCN5A	ion current	inhibitor	patch clamp		16
COc1cccc(CONC(=O)c2ccc(C(N)=O)cc2)c1	SIRT6	enzyme activity	inhibitor	fluorescence		6.49
O=C(Nc1ccn(Cc2ccc(O)cc2C(F)(F)F)n1)c1c(F)cccc1F	SCN5A	ion current	inhibitor			> 10
Cc1ccc(C(=O)Nc2ccc(Oc3cc4cnn(C)c4cc3-c3cn[nH]c3)c(F)c2)c(=O)n1-c1ccc(F)cc1	Vascular endothelial growth factor receptor 3 (FLT4, Homo sapiens, UniProt P35916)	enzyme activity in cells	inhibitor			> 0.316
CN(Cc1ccc(NC(=O)C2=Cc3cc(-c4ccc(OCCCCCO)cc4)ccc3CCC2)cc1)C1CCOCC1	CCR5	ligand displacement		radioligand	cell membranes	3.1
NC(=O)c1ccc[n+]([C@@H]2O[C@H](COP(=O)([O-])OP(=O)(O)OC[C@H]3O[C@@H](n4cnc5c(N)ncnc54)[C@H](O)[C@@H]3O)[C@@H](O)[C@H]2O)c1	Poly [ADP-ribose] polymerase 2 (PARP2, Homo sapiens, UniProt Q9UGN5)	enzyme activity	inhibitor			50
COC[C@]1(c2ccc(F)cc2F)C[C@H]1Oc1ccc(C#N)cc1-c1cc(C)[nH]n1 (racemic)	ALK	phosphorylation in cells	inhibitor	ELISA		0.89
NC(=O)c1ccc(C(=O)NOCc2ccc3nccnc3c2)cc1	SIRT6	enzyme activity	inhibitor	fluorescence		65
CCN(CC)C(=S)SSC(=S)N(CC)CC	Receptor-type tyrosine-protein phosphatase C (PTPRC, Homo sapiens, UniProt P08575)	enzyme activity	inhibitor	fluorescence		> 500
O=C(NOCc1ccc(C(F)(F)F)cc1)c1ccc(CO)cc1	SIRT6	enzyme activity	inhibitor	fluorescence		6.68
Nc1nonc1-n1cc(C(=O)N/N=C/c2ccc(O)c(O)c2O)nn1	SIRT6	enzyme activity	inhibitor	fluorescence		26
NCCc1ccc(C(=O)NOCc2ccc(C(F)(F)F)cc2)cc1	SIRT6	enzyme activity	inhibitor	fluorescence		2.65
CN(Cc1ccc(NC(=O)C2=Cc3cc(-c4ccc(OCCCO)cc4)ccc3CCC2)cc1)C1CCOCC1	CCR5	ligand displacement		radioligand	cell membranes	0.97
NC(=O)c1ccc(C(=O)NOCc2cccc(F)c2)cc1	SIRT6	enzyme activity	inhibitor	fluorescence		6.61
C/C(=C\C(=O)OCCCCCCCCC(=O)O)C[C@@H]1OC[C@H](C[C@@H]2O[C@H]2[C@@H](C)[C@H](C)O)[C@@H](O)[C@H]1O	CCR5	calcium signal	antagonist			10.6
